Data set [1] deals with HT-29. The experiment in a line: Cytotoxicity against human HT-29 cells incubated for 72 hrs by SRB assay. Format: functional, cell-based. The settings on record: HT-29, 72 h. In a few lines: (§1)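 Cells plated in 96-well format and left 24 h, then exposed to serial dilutions of compound for 72 h; growth read by sulforhodamine B staining. Media held 10 % fetal bovine serum and 1 % penicillin-streptomycin. IC50 taken from dose-response curves, means of 2 independent experiments.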

Data set [2] deals with A2780. The experiment in a line: Cytotoxicity against human A2780 cells incubated for 72 hrs by SRB assay. Format: functional, cell-based. The note with it: A2780, 72 h. The essentials:
as §1

For data set [3], the system named is MCF7. The experiment in a line: Cytotoxicity against human MCF7 cells incubated for 72 hrs by SRB assay. It counts as functional, cell-based. The note with it: MCF7, 72 h. The essentials:
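Cells plated in 96-well format and left 24 h, then exposed to serial dilutions of compound for 72 h; growth read by sulforhodamine B staining. Media held 10 % fetal bovine serum and 1 % penicillin-streptomycin.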

Data set [4] has as its system A549. Description: Cytotoxicity against human A549 cells incubated for 72 hrs by SRB assay. It counts as functional, cell-based. The settings on record: A549, 72 h. In a few lines: as §1
Data set [5] is described as follows: Resistance index, ratio of IC50 for human A2780cis cells to IC50 for human A2780cis cells. It counts as functional. The settings on record: in the assay text read “to IC50 for human A2780 cells” for “to IC50 for human A2780cis cells”. In a few lines:
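Resistance index calculated as the ratio of the 72 h SRB IC50 in A2780cis to that in parental A2780.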

The nature of data set [6]: Drug accumulation in human HT-29 cells at 500 nM incubated for 30 mins by fluorescence based analysis. It counts as ADME, cell-based. The note with it: ht-29, 0.5 h, 0.5 µM. In a few lines:
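Live-cell imaging in HT29 cells seeded at 20.000 per well and grown 48 h, then switched to phenol-red-free RPMI 1640. Co-treated with compound at 500 nM, HypoxySense 680 (1:2000, CAIX probe) and Hoechst 33342 nuclear stain. Imaged after 30 min by fluorescence microscopy at Ex/Em 385/425 nm (Hoechst), 555/592 nm (compounds) and 630/681 nm (HypoxySense).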

Data set [7] is described as follows: Selectivity index, ratio of IC50 for human CCD-18Co cells to IC50 for human A2780cis cells. The essentials:
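Selectivity index calculated as the ratio of the 72 h SRB IC50 in non-malignant CCD18Co fibroblasts to that in A2780cis.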

A short description of data set [8]: Cytotoxicity against human A2780cis cells incubated for 72 hrs by SRB assay. It counts as functional, cell-based. In a few lines: as §1
The nature of data set [9]: Cytotoxicity against human CCD-18Co cells incubated for 72 hrs by SRB assay. Format: toxicity, cell-based. In a few lines:
as §1

pIC50: −log10 of the molar value.

Consider `CCN(CC)c1ccc2c(-c3ccccc3C(=O)N3CCN(C(=O)c4ccc(CCSc5c(F)c(F)c(S(N)(=O)=O)c(NC[C@]6(C)CCC[C@]7(C)c8ccc(C(C)C)cc8CC[C@@H]67)c5F)cc4)CC3)c3ccc(=[N+](CC)CC)cc-3oc2c1.[Cl-]`, for which the negative-log IC50 (pIC50) in data set [1] was 6.28; in data set [2], 6.42; in [3] it was 6.39; in data set [4], 6.15; in [8], 6.34. In addition, the “Ratio IC50” value in data set [5] is recorded as 1.21; in data set [7] it was 2.22. Also, in data set [6], the Drug uptake entry was “Active”. The IC50 at 72 h in [9] stood at 1020 nM.

In the case of `CCN(CC)c1ccc2c(-c3ccccc3C(=O)N3CCN(C(=O)c4ccc(CCSc5c(F)c(F)c(S(N)(=O)=O)c(NC6CCCCCCCCCCC6)c5F)cc4)CC3)c3ccc(=[N+](CC)CC)cc-3oc2c1.[Cl-]`, the pIC50 is 6.49 in data set [1]; 6.62 in data set [2]; 6.59 in data set [3]; 6.23 in [4]; 6.35 in data set [8]. In addition, the “Ratio IC50” value in data set [5] is recorded as 1.87; in [7], 1.22. Further, in data set [6], the Drug uptake entry is “Active”. For the same compound, in [9], the IC50 at 72 h stood at 550 nM.

`COc1cccc2c1C(=O)c1c(O)c3c(c(O)c1C2=O)C[C@@](O)(C(=O)CO)C[C@@H]3O[C@H]1C[C@H](N)[C@H](O)[C@H](C)O1` [DOXORUBICIN]: the negative-log IC50 (pIC50) in [1] was 7.07; in data set [4], 7.64; in [8], 7.00. The IC50 at 72 h in [9] was 269 nM.

Source of the values: ChEMBL document CHEMBL5608190, “Dehydroabietylamine-substituted trifluorobenzene sulfonamide rhodamine B hybrids as anticancer agents overcoming drug resistance” (Eur J Med Chem, 2024).
